Active and inactive are the calls of the source.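 The calls were made as follows: active = inhibition of 30% or more at any tested concentration; inactive = the rest.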
The compounds below were run against Cytosol aminopeptidase (Homo sapiens) (UniProt P28838) (assay: human M17 leucine aminopeptidase inhibitors, dose response, counter-screen for PfM17LAP inhibitor project, biochemical, QFRET fluorogenic substrate (AID 602407)). Conditions: recombinant human M17LAP, H-Leu-NHMec fluorogenic cleavage.
Sequence of Cytosol aminopeptidase (Homo sapiens) (P28838 whole entry, looked up): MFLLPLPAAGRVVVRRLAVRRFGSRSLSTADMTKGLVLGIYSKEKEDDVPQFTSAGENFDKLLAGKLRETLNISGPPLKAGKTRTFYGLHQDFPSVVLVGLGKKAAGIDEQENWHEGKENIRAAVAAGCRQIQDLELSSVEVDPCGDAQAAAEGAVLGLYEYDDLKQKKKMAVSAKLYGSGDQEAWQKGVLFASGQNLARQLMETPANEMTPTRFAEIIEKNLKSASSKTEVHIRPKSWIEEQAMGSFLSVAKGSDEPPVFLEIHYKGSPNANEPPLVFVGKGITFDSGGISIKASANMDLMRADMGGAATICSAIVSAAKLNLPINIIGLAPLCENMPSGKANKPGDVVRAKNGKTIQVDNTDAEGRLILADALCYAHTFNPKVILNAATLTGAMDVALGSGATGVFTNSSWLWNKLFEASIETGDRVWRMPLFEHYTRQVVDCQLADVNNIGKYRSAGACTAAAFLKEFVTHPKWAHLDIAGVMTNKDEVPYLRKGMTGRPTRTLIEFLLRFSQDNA
How it was run: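 System: recombinant human M17LAP enzyme. Times: enzyme reaction with compounds, 90 min at room temperature. Detection: NHMec fluorescence, 370/460 nm. Benchmarks: full reaction and enzyme-free controls.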

Structure (SMILES) | IC50
CCCOc1ccc(CC(=O)NO)cc1 | 490 nM
CCCCOc1cccc(CC(=O)NO)c1 | 2770 nM
CCC(C)Oc1ccc(CC(=O)NO)cc1 (stereo not drawn) | 380 nM
CCCCOc1ccc(C(C)C(=O)NO)cc1 (stereo not drawn) | 530 nM
O=C(NO)c1ccc2ccccc2c1 | 8380 nM

Same assay, conditions: recombinant human M17LAP, H-Leu-NHMec fluorogenic cleavage; at 100 µM (top of the series)

Structure (SMILES) | inhibition
CCCCOc1ccc(C(C)C(=O)OC)cc1 (stereo not drawn) | inactive
CN(C)CCOc1ccc(CC(=O)O)cc1 | inactive
CCCOc1ccc(CC(=O)O)cc1 | inactive
CCCCOc1ccc(C(C)(C)C(=O)O)cc1 | inactive
CCCCOc1ccc(CN(O)C(C)=O)cc1 | inactive
CCCCOc1cccc(CC(=O)OC)c1 | inactive
CCCCOc1ccc(CN(O)C(=O)c2ccccc2)cc1 | inactive
CCCCOc1ccc(C(C)(C)C(=O)NO)cc1 | inactive
